Consider three compounds from ChEMBL document CHEMBL1909579, “New bioactive macrocyclic diterpenoids from Jatropha multifida” (Bioorg Med Chem Lett, 2011).

Converted amounts (≈) assume the structure as drawn.

Usually IC50 stands for the concentration needed to halve the response being measured. Read a high IC50 as a need for much substance. What is called MIC is the smallest concentration in the dilution series that meets the test's criterion for growth inhibition. Low readings indicate greater potency, high ones weaker potency.

Test [1] in a line: Cytotoxicity against human MDA231 cells by MTT assay. The settings on record: MDA-MB-231. It counts as functional, cell-based. The essentials: (§1)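 MTT read-out following Mosmann's method; IC50 for each cell line derived from four individual observations.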
Background: Tetrazolium assays rely on reduction of a dye to a coloured formazan, in cell work by metabolically active cells.

Another test concerns HeLa. The test can be described thus: Cytotoxicity against human HeLa cells by MTT assay. It counts as functional, cell-based. In short, it runs like this:
as §1

Test [2] has as its system Staphylococcus aureus. The test can be described thus: Antimicrobial activity against Staphylococcus aureus MTCC 96 by microtiter broth dilution method. It counts as functional. The essentials: (§2)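 MIC determined by microtiter broth dilution, with neomycin as the reference control; each organism's value derived from four individual observations.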
In general terms: Dilution methods test growth across graded concentrations, often in twofold steps.

Another test deals with Pseudomonas aeruginosa. The test is described as follows: Antimicrobial activity against Pseudomonas aeruginosa MTCC 2453 by microtiter broth dilution method. It counts as functional. The essentials:
as §2

The test system of another test is A549. The test is described as follows: Cytotoxicity against human A549 cells by MTT assay. It counts as functional, cell-based. In short, it runs like this: as §1
A further test deals with Bacillus subtilis. The test is described as follows: Antimicrobial activity against Bacillus subtilis MTCC 121 by microtiter broth dilution method. It counts as functional. The essentials:
as §2

For another test, the system named is Raoultella planticola. The test can be described thus: Antimicrobial activity against Klebsiella planticola MTCC 530 by microtiter broth dilution method. It counts as functional. The essentials:
as §2

Test [3] can be described thus: Cytotoxicity against mouse Neuro2a cells by MTT assay. It counts as functional, cell-based. The note with it: N2a. In short, it runs like this:
(§3)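 MTT assay following Mosmann's method. Each IC50 was derived from four individual observations for each cell line.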

Test [4] concerns Staphylococcus aureus. The test is described as follows: Antimicrobial activity against Staphylococcus aureus MLS16 MTCC 96 by microtiter broth dilution method. It counts as functional. The note with it: MLS16 MTCC 2940, in the assay text read “MTCC 2940” for “MTCC 96”. The essentials: as §2
A further test concerns MCF7. The test is described as follows: Cytotoxicity against human MCF7 cells by MTT assay. It counts as functional, cell-based. In short, it runs like this:
as §3

The subject of another test is Escherichia coli. The test is described as follows: Antimicrobial activity against Escherichia coli MTCC 739 by microtiter broth dilution method. It counts as functional. The essentials:
as §2

As to `COc1cccc2c1C(=O)c1c(O)c3c(c(O)c1C2=O)C[C@@](O)(C(=O)CO)C[C@@H]3O[C@H]1C[C@H](N)[C@H](O)[C@H](C)O1` [DOXORUBICIN], the half-inhibitory concentration (IC50) (in test [1]; with HeLa) was < 1 µM each time.

Consider `C[C@H]1C[C@@H]2[C@H](CC[C@](C)(O)/C=C3\[C@H](O)[C@@H](C)C[C@@]3(O)C1=O)C2(C)C` [MULTIFIDANOL], for which the MIC was 18.8 µg/mL (≈ 55.7 µM) against Staphylococcus aureus [2]; 9.37 µg/mL (≈ 27.8 µM) with Pseudomonas aeruginosa; 4.68 µg/mL (≈ 13.9 µM) against Bacillus subtilis; 9.37 µg/mL (≈ 27.8 µM) in the test on Raoultella planticola; 18.8 µg/mL (≈ 55.7 µM) with Staphylococcus aureus [4]; 4.68 µg/mL (≈ 13.9 µM) against Escherichia coli. For the same compound, the IC50 worked out at 6.27 µM in the test on A549; 6.35 µM in test [3]; 6.39 µM in the test with MCF7; 7.04 µM in test [1]; 15.4 µM in the test with HeLa.

Regarding `CC1=C[C@@]2(O)C(=O)[C@@H](C)C[C@@H]3[C@H](CC[C@](C)(O)/C=C/2[C@@H]1O)C3(C)C` [MULTIFIDENOL], the MIC against Staphylococcus aureus [2] and with Staphylococcus aureus [4] was 4.68 µg/mL (≈ 14 µM) each time. In addition, the IC50 turned out to be 12.5 µM with A549; 5.6 µM in test [3]; 8.57 µM in the test on MCF7; 5.39 µM in [1]; 7.56 µM in the test with HeLa.
